Measurements pooled from the literature.
Target: TGF-beta receptor type-2 (TGFBR2, Homo sapiens, UniProt P37173)

SMILES	test	conditions	remaining binding [%]
CC1=C(C#N)C(c2ccc3c(c2)c(NC(=O)c2ccccc2C)nn3C)C(C#N)=C(C)N1	cell-free assay, competition with immobilised ligand	1 µM	99
COc1ccnn2ncc(-c3ccnc(N(C)C)n3)c12	binding	1 µM	100
CNC(=O)[C@@H]1CC[C@@H](n2c(-c3ccc4cnccc4c3)nc3ccc(C(=O)NCc4cccc(C(N)=O)c4)cc32)C1	binding, competition with immobilised ligand	1 µM	100
CN(C)c1nccc(-c2cnc3ncccn23)n1	binding	1 µM	76
O=C(N[C@H]1CCCCC/C=C\C2C[C@@]2(C(=O)O)NC(=O)[C@@H]2C[C@@H](Oc3ccncc3)CN2C1=O)OC1CCCC1 (stereo partly drawn)	cell-free assay, competition with immobilised ligand	1 µM	85
F[C@@H]1CCN(c2nccc(-c3cnn4ncccc34)n2)C1	binding	1 µM	100
O=C(c1ccc(Nc2nccc(-c3cc4ccccc4s3)n2)cc1)N1CCC(N2CCCC2)CC1	binding, competition with immobilised ligand	1 µM	88
Cc1cnn2ncc(-c3ccnc(N(C)C)n3)c2c1	binding	1 µM	80
COc1cnc(Nc2cccc(S(N)(=O)=O)c2)nc1N1CCN(c2ccccc2)CC1	binding, competition with immobilised ligand	1 µM	100
CO[C@@H](C)c1c(Nc2ccc([C@@H](N(C)C(=O)C3CCS(=O)(=O)CC3)C(F)(F)F)cc2)cnc2cc(Cl)nn12	cell-free assay, competition with immobilised ligand	1 µM	100
CN(CCCC(F)(F)F)c1nccc(-c2cnn3ncccc23)n1	binding	1 µM	73
O=C(c1ccc(Nc2ncc(Cl)c(-c3ccc(Cl)s3)n2)cc1)N1CCC(N2CCCC2)CC1	binding, competition with immobilised ligand	1 µM	100
COCCOc1nc(-c2ccc(Cl)nc2)nc2c1CN(C(=O)c1ncn3ccccc13)CC2	cell-free assay, competition with immobilised ligand	0.1 µM	94
FC(F)(F)Oc1cccc(-c2cnc3ccc(-c4ccncc4)nn23)c1	cell-free assay, competition with immobilised ligand	5 µM	66
C[C@H]1CCN(c2nccc(-c3cnn4ncccc34)n2)C1	binding	1 µM	60
c1cncc(-c2cccc(Nc3nccc(NC4CCCCC4)n3)c2)c1	binding, competition with immobilised ligand	10 µM	30
COc1cccc(CNC(=O)c2nc3scc(COCc4ccc(C(=O)O)cc4)c3c(=O)[nH]2)c1	cell-free assay, competition with immobilised ligand	1 µM	97
O=C(NCC1CCOCC1)c1n[nH]cc1NC(=O)c1c(F)cccc1F	binding, competition with immobilised ligand	1 µM	100
COc1ncc2cc3ccccc3nc2c1C#N	cell-free assay, competition with immobilised ligand	5 µM	100
Cc1cnc(Nc2ccc(C(=O)N3CCC(N4CCCC4)CC3)cc2)nc1-c1cc2ccccc2s1	binding, competition with immobilised ligand	1 µM	61
O=C(O)[C@@H]1[C@@H](Cn2nnc3ccccc3c2=O)CC[C@H]1C(=O)c1ccc(OCCC2CCOCC2)cc1	cell-free assay, competition with immobilised ligand	1 µM	100
